{
  "source": "ChEMBL document CHEMBL4020830",
  "about": "“Design, Synthesis, and Evaluation of a Novel Series of Indole Sulfonamide Peroxisome Proliferator Activated Receptor (PPAR) α/γ/δ Triple Activators: Discovery of Lanifibranor, a New Antifibrotic Clinical Candidate” (J Med Chem, 2018)",
  "key": {"[1]": {"molecular_target": "T1, Peroxisome proliferator-activated receptor delta (Mus musculus) (UniProt P35396)", "T1 sequence (whole entry)": "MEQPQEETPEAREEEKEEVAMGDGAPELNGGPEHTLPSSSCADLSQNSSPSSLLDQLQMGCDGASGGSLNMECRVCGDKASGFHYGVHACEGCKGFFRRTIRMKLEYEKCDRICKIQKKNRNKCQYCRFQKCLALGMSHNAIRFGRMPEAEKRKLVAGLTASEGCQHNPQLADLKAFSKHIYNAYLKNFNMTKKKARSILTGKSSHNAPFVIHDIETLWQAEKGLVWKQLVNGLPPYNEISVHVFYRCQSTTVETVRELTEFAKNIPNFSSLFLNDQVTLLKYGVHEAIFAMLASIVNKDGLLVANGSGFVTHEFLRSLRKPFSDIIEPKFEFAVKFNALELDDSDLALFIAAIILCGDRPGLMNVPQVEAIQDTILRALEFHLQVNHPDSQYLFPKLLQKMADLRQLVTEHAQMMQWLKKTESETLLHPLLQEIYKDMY", "experiment": "Transactivation of PPARdelta in mouse C2C12 cells assessed increase in [14C]oleate beta-oxidation at 30 uM preincubated for 48 hrs followed by [14C]oleate addition during last 2 hrs of incubation period relative to control", "type": "cell-based", "method_in_brief": "(§1)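 Fatty acid beta-oxidation was used as the functional read-out. PPARα activity was tested in human hepatoma HuH7 cells and PPARδ activity in mouse myoblast C2C12 cells, at 1, 3, 10 and 30 µM. Values are % beta-oxidation, mean of at least 2 independent experiments run in triplicate, with single-experiment values flagged.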"}, "[2]": {"molecular_target": "T1, Peroxisome proliferator-activated receptor delta (Mus musculus)", "experiment": "Transactivation of PPARdelta in mouse C2C12 cells assessed increase in [14C]oleate beta-oxidation at 10 uM preincubated for 48 hrs followed by [14C]oleate addition during last 2 hrs of incubation period relative to control", "type": "cell-based", "method_in_brief": "as §1"}, "[3]": {"experiment": "Cmax in C57Bl6 mouse at 10 mg/kg, po administered as single oral dose", "type": "ADME, organism-based", "details": "in vivo", "method_in_brief": "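Single oral dose of 10 mg/kg in methyl cellulose vehicle given to C57Bl6 mice. Plasma was sampled over a 24 h period. […]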"}, "[4]": {"molecular_target": "T2, Peroxisome proliferator-activated receptor gamma (Homo sapiens, UniProt P37231)", "T2 sequence (P37231 whole entry)": "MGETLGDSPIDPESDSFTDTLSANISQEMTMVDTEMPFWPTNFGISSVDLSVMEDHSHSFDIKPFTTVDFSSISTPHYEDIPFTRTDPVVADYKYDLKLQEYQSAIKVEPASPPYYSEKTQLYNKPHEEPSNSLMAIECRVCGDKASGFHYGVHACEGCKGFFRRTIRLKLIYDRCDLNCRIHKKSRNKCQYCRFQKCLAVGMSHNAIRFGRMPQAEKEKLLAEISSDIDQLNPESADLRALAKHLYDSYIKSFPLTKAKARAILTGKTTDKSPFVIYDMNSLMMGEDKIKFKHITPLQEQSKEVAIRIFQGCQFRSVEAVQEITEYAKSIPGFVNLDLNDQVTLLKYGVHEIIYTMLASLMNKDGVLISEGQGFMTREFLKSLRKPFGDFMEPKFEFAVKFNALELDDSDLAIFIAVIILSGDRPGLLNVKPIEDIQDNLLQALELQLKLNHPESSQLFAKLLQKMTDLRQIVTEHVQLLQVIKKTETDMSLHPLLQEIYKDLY", "experiment": "Transactivation of human GAL4-fused PPARgamma LBD expressed in African green monkey COS7 cells co-expressing 5Gal4 pGL3 TK Luc after overnight incubation by luciferase reporter gene assay", "type": "cell-based", "method_in_brief": "(§2)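 Cell-based Gal-4 transactivation assay in COS-7 cells transfected with PPARα, PPARδ or PPARγ ligand-binding domain. EC50 and Emax were derived, with Emax as maximum activation in percent of control. EC50s are means of at least two independent experiments performed in triplicate.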"}, "[5]": {"molecular_target": "T3, Peroxisome proliferator-activated receptor delta (Homo sapiens) (UniProt Q03181)", "T3 sequence (whole entry)": "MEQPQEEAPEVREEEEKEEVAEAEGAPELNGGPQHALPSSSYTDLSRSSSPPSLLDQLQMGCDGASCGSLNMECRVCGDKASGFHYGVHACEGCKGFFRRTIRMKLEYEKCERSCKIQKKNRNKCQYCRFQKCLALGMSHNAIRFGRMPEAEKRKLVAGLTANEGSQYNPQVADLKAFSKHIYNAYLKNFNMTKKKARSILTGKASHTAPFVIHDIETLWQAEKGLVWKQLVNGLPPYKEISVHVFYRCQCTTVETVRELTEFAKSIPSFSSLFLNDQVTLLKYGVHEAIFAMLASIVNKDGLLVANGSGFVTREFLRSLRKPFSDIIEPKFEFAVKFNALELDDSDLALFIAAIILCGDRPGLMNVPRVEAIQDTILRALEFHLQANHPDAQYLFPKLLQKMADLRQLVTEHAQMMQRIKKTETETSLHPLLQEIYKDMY", "experiment": "Transactivation of human GAL4-fused PPARdelta LBD expressed in African green monkey COS7 cells co-expressing 5Gal4 pGL3 TK Luc after overnight incubation by luciferase reporter gene assay relative to GW501516", "type": "cell-based", "method_in_brief": "as §2"}, "[6]": {"molecular_target": "T1, Peroxisome proliferator-activated receptor delta (Mus musculus)", "experiment": "Transactivation of PPARdelta in mouse C2C12 cells assessed increase in [14C]oleate beta-oxidation at 1 uM preincubated for 48 hrs followed by [14C]oleate addition during last 2 hrs of incubation period relative to control", "type": "cell-based", "method_in_brief": "as §1"}, "[7]": {"molecular_target": "T4, Peroxisome proliferator-activated receptor gamma (Mus musculus, UniProt P37238)", "T4 sequence (P37238 whole entry)": "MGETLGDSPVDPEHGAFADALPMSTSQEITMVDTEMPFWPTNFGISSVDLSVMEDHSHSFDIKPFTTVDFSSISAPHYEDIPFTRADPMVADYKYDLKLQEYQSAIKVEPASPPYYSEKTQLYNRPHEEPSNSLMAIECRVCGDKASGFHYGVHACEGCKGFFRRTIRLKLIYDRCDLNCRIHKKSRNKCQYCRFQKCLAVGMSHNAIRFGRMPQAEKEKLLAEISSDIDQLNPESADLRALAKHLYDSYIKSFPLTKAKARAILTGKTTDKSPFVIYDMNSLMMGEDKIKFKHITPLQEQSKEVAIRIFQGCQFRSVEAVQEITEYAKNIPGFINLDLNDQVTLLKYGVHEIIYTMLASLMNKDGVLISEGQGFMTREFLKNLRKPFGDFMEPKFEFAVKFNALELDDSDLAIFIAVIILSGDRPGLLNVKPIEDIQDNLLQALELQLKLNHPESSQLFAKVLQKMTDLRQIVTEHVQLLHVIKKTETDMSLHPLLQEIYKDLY", "experiment": "Transactivation of mouse GAL4-fused PPARgamma LBD expressed in African green monkey COS7 cells co-expressing 5Gal4 pGL3 TK Luc after overnight incubation by luciferase reporter gene assay"}, "[8]": {"molecular_target": "T2, Peroxisome proliferator-activated receptor gamma"}, "[9]": {"molecular_target": "T2, Peroxisome proliferator-activated receptor gamma", "remark": "listed apart in the source"}, "[10]": {"molecular_target": "T2, Peroxisome proliferator-activated receptor gamma", "remark": "listed apart in the source"}},
  "data": [
    {"smiles": "O=C(O)CCc1cc2cc(Cl)ccc2n1S(=O)(=O)c1ccccc1", "values": [
      {"measurement": "Activity", "setting": "[1]", "value": 27, "unit": "%"},
      {"measurement": "Activity", "setting": "[2]", "value": 12, "unit": "%"},
      {"measurement": "Cmax", "setting": "[3]", "value": 14600, "unit": "ng/mL"},
      {"measurement": "EC50", "setting": "[4]", "value": 1.56, "unit": "µM"},
      {"measurement": "Emax", "setting": "[5]", "value": 56, "unit": "%"},
      {"measurement": "Activity", "setting": "[6]", "value": -6, "unit": "%"}
    ]},
    {"smiles": "O=C(O)CCCc1cc2cc(Cl)ccc2n1S(=O)(=O)c1ccc2ncsc2c1", "note": "[LANIFIBRANOR]", "values": [
      {"measurement": "Activity", "setting": "[1]", "value": 55, "unit": "%"},
      {"measurement": "Activity", "setting": "[2]", "value": 67, "unit": "%"},
      {"measurement": "EC50", "setting": "[7]", "value": 0.202, "unit": "µM"},
      {"measurement": "Cmax", "setting": "[3]", "value": 10700, "unit": "ng/mL"},
      {"measurement": "EC50", "setting": "[8]", "value": 1.48, "unit": "µM"},
      {"measurement": "EC50", "setting": "[4]", "value": 0.206, "unit": "µM"},
      {"measurement": "Emax", "setting": "[5]", "value": 105, "unit": "%"},
      {"measurement": "EC50", "setting": "[9]", "value": 3.27, "unit": "µM"},
      {"measurement": "Activity", "setting": "[6]", "value": 12, "unit": "%"},
      {"measurement": "EC50", "setting": "[10]", "value": 4.1, "unit": "µM"}
    ]}
  ]
}
